From ChEMBL document CHEMBL1125349 (J Med Chem, 1992)
Non-standard residues stand in square brackets, D forms with d. Residues, ends and D or L forms follow the SMILES beside them. Ava = NCCCCC(=O)O

Key:
Neuromedin-K receptor = biological target: T1, Neuromedin-K receptor (Rattus norvegicus, UniProt P16177); experiment: In vitro agonistic activity against tachykinin receptor 3 of everted rat protal vein.; format: functional
T1 sequence (P16177 whole entry): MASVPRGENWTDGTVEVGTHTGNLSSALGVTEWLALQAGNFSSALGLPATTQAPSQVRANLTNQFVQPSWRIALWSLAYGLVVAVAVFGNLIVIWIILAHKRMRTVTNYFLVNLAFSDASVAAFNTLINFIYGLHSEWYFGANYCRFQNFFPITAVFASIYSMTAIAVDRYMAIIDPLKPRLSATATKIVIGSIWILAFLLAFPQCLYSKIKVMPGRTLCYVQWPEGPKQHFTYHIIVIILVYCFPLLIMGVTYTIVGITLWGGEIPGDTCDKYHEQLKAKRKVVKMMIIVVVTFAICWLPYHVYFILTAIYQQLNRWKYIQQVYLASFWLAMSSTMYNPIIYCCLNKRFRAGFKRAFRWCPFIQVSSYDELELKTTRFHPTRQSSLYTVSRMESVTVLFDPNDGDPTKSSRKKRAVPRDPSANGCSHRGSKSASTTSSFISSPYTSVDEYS
Procedure, shortened: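 Everted isolated portal vein segments from male AH/A rats, 3-mL baths at 37 °C, 0.5 g resting tension, modified Krebs-Henseleit medium, isotonic contractions. […] Equipotent molar ratios were calculated and related to the reference agonist's mean EC50.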

Substance-P receptor = Substance-P receptor (Cavia porcellus, UniProt P30547); experiment: In vitro agonistic activity against tachykinin receptor 1 of guinea pig ileum longitudinal smooth muscle.; format: functional, tissue-based
Substance-K receptor = biological target: T2, Substance-K receptor (Rattus norvegicus, UniProt P16610); experiment: In vitro agonistic activity against tachykinin receptor 2 of rat colon muscularis mucosae.; format: functional
T2 sequence (P16610 whole entry): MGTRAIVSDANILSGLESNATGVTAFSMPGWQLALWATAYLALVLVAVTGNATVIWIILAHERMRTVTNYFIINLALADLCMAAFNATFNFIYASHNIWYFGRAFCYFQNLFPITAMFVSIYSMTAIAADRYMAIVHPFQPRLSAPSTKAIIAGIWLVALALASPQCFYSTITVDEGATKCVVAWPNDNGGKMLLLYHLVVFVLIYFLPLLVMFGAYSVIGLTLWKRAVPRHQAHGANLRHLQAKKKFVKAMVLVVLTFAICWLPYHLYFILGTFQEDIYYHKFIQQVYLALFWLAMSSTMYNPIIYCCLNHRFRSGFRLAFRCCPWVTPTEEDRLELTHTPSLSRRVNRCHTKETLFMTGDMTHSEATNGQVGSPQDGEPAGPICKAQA
Procedure, shortened: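 Colon muscularis mucosae from male AH/A rats (250-350 g), 3-mL baths, 0.5 g resting tension, 35 °C, with atropine, mepyramine, methysergide and indomethacin (1 µM each). Isotonic contraction was recorded.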

Chain of Substance-P receptor (P30547 whole entry): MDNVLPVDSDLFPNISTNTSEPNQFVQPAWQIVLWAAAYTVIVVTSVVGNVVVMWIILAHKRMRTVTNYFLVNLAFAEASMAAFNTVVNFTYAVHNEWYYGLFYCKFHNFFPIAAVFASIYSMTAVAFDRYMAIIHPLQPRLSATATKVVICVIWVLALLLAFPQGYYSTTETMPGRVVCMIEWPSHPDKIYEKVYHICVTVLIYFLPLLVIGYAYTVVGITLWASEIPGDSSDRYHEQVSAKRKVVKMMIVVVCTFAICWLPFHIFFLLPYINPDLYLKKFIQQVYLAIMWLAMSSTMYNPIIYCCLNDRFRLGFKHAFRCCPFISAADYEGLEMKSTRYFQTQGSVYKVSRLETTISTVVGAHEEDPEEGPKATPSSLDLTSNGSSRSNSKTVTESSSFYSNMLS

EC50 (Neuromedin-K receptor)	EC50 (Substance-P receptor)	EC50 (Substance-K receptor)	Compound
563 nM	13.7 nM	–	CSCC[C@H](NC(=O)[C@H](CC(C)C)NC(=O)CNC(=O)[C@@H](NC(=O)[C@H](Cc1ccccc1)NC(=O)[C@H](CO)NC(=O)[C@H](CC(=O)O)NC(=O)[C@@H](NC(=O)[C@H](CCCCN)NC(=O)[C@@H](N)Cc1cnc[nH]1)[C@@H](C)O)C(C)C)C(N)=O [NEUROKININ A]
> 8220 nM	37700 nM	1190 nM	CSCC[C@H](NC(=O)[C@H](CC(C)C)N1C[C@@H]2CCN(C(=O)[C@H](Cc3ccccc3)NC(=O)[C@H](Cc3ccccc3)NC(=O)CCCCN)[C@@H]2C1=O)C(N)=O
870 nM	61 nM	3 nM	CSCC[C@H](NC(=O)[C@H](CC(C)C)NC(=O)CNC(=O)[C@@H](NC(=O)[C@H](Cc1ccccc1)NC(=O)[C@H](CO)NC(=O)[C@H](CC(=O)O)NC(=O)[C@@H](N)CCCCN)C(C)C)C(N)=O
2630 nM	1030 nM	45 nM	CSCC[C@H](NC(=O)[C@H](CC(C)C)N1CC2CCN(C(=O)[C@H](Cc3ccccc3)NC(=O)[C@H](Cc3ccccc3)NC(=O)[C@H](CO)NC(=O)[C@H](CC(=O)O)NC(=O)[C@@H](N)CCCCN)C2C1=O)C(N)=O (stereo not given in full)
6.3 nM	68 nM	–	CSCC[C@H](NC(=O)[C@H](CC(C)C)NC(=O)CNC(=O)[C@@H](NC(=O)[C@H](Cc1ccccc1)NC(=O)[C@H](Cc1ccccc1)NC(=O)[C@H](CC(=O)O)NC(=O)[C@H](Cc1c[nH]cn1)NC(=O)[C@H](CCSC)NC(=O)[C@@H](N)CC(=O)O)C(C)C)C(N)=O [NEUROKININ B]
> 10000 nM	13.4 nM	13000 nM	CSCC[C@H](NC(=O)[C@H](CC(C)C)NC(=O)[C@@H]1CCCN1C(=O)[C@H](Cc1ccccc1)NC(=O)[C@H](Cc1ccccc1)NC(=O)CCCCN)C(N)=O
> 30000 nM	830 nM	92 nM	CSCC[C@H](NC(=O)[C@H](CC(C)C)NC(=O)[C@H]1CCCN1C(=O)[C@H](Cc1ccccc1)NC(=O)[C@H](Cc1ccccc1)NC(=O)CCCCN)C(N)=O
1180 nM	4240 nM	3.7 nM	CSCC[C@H](NC(=O)[C@H](CC(C)C)N1CC[C@@H](NC(=O)[C@@H](NC(=O)[C@H](Cc2ccccc2)NC(=O)[C@H](CO)NC(=O)[C@H](CC(=O)O)NC(=O)[C@@H](N)CCCCN)C(C)C)C1=O)C(N)=O
> 47000 nM	5230 nM	2100 nM	CSCC[C@H](NC(=O)[C@@H](CC(C)C)N1C[C@H]2CCN(C(=O)[C@H](Cc3ccccc3)NC(=O)[C@H](Cc3ccccc3)NC(=O)CCCCN)[C@H]2C1=O)C(N)=O
2720 nM	1130 nM	59 nM	CSCC[C@H](NC(=O)[C@H](CC(C)C)N1CC2CCN(C(=O)[C@@H](NC(=O)[C@H](Cc3ccccc3)NC(=O)[C@H](CO)NC(=O)[C@H](CC(=O)O)NC(=O)[C@@H](N)CCCCN)C(C)C)C2C1=O)C(N)=O (stereo not given in full)
–	44 nM	1.3 nM	CSCC[C@H](NC(=O)[C@H](CC(C)C)N1CCC(NC(=O)[C@@H](NC(=O)[C@H](Cc2ccccc2)NC(=O)[C@H](CO)NC(=O)[C@H](CC(=O)O)NC(=O)[C@H](CCCCN)NC(C)=O)C(C)C)C1=O)C(N)=O (stereo not given in full)
10600 nM	86 nM	62 nM	CSCC[C@H](NC(=O)[C@H](CC(C)C)N1CCC(NC(=O)[C@H](Cc2ccccc2)NC(=O)[C@H](Cc2ccccc2)NC(=O)CCCCN)C1=O)C(N)=O (stereo not given in full)
857 nM	45 nM	33 nM	H-KDSFFGLM-NH2
> 18000 nM	545 nM	15 nM	CSCC[C@H](NC(=O)[C@H](CC(C)C)N1C[C@H]2CCN(C(=O)[C@H](Cc3ccccc3)NC(=O)[C@H](Cc3ccccc3)NC(=O)CCCCN)[C@H]2C1=O)C(N)=O
–	307 nM	1390 nM	CSCC[C@H](NC(=O)[C@H](CC(C)C)N1CC[C@]2(CCCN2C(=O)[C@H](Cc2ccccc2)NC(=O)[C@H](Cc2ccccc2)NC(=O)CCCCN)C1=O)C(N)=O
–	86 nM	94 nM	CSCC[C@H](NC(=O)[C@H](CC(C)C)NC(=O)CNC(=O)[C@@H](NC(=O)[C@H](Cc1ccccc1)NC(=O)CCCCN)C(C)C)C(N)=O (H-[Ava]FVGLM-NH2)
> 30000 nM	3730 nM	566 nM	CSCC[C@H](NC(=O)[C@@H](CC(C)C)N1C[C@@H]2CCN(C(=O)[C@H](Cc3ccccc3)NC(=O)[C@H](Cc3ccccc3)NC(=O)CCCCN)[C@@H]2C1=O)C(N)=O
11300 nM	38 nM	1190 nM	CSCC[C@H](NC(=O)[C@H](CC(C)C)NC(=O)CNC(=O)[C@H](Cc1ccccc1)NC(=O)[C@H](Cc1ccccc1)NC(=O)CCCCN)C(N)=O (H-[Ava]FFGLM-NH2)
7500 nM	–	–	CSCC[C@H](NC(=O)[C@H](CC(C)C)NC(=O)CNC(=O)[C@H](Cc1ccccc1)NC(=O)[C@H](Cc1ccccc1)NC(=O)[C@H](CCC(N)=O)NC(=O)[C@H](CCC(N)=O)NC(=O)[C@@H]1CCCN1C(=O)[C@H](CCCCN)NC(=O)[C@@H]1CCCN1C(=O)[C@@H](N)CCCN=C(N)N)C(N)=O [SUBSTANCE P]
